The entries come from a sample that favours hits as a whole.
Yeast lifespan up – compounds extending yeast replicative lifespan, primary screen, S. cerevisiae, OD615; inhibition of the nicotinamide effect, % at 10 µM; 130,000 tested, 0.68% active; S. cerevisiae growth with nicotinamide; deaD strain in restrictive glucose medium;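 active = inhibition above a set limit, placed 3 SD over the median of all compounds, cut at about 26% in these data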;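 also: 0% = nicotinamide-treated wells and 100% = cells grown without nicotinamide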
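Material: Modified budding yeast, DeaD strain | Medium: Restrictive glucose medium | Probe or stimulus: 1.5 mM nicotinamide | Dosing: Single dose 10 µM compound, 0.25% DMSO | Times: 48 h at 30 °C | Technique: OD615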
BB579 growth dn – growth inhibitors of yeast BB579 in restrictive medium, primary screen, yeast lifespan-shortening project, S. cerevisiae; inhibition, % at 10 µM; OD615, 48 h; 140,000 tested, 0.51% active;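 active = inhibition above a set limit, 3 SD over the mean compound inhibition, cut at about 44% in these data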
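controls = amphotericin B 10 µg/mL, positive | assay system = DeaD yeast strain BB579 | schedule = 48 h compound exposure at 30 °C after 4 h preincubation | detection = OD615 turbidity measurement | medium = restrictive CSMM-D medium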
PostGolgi yeast – phenotypic screen on post-Golgi transport, primary screen; post-Golgi transport phenotypic cell assay; AID 739, 2007; 98,000 tested, 0.9% active; inhibition, % at 10 µM;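 also: yeast cells grown in 1536-well plates; yeast grown about 18 h at 30C before absorbance read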
PostGolgi ctrl – growth inhibition of yeast control strain, primary screen, counter-screen for post-Golgi transport modulator project; efflux-deficient yeast background strain, growth absorbance A615, 16 h; AID 738, 2007; inhibition, % at 10 µM; 98,000 tested, 5% active
Starred values were filed as active, the others as inactive; . = not tested or not shown. Rule as the data show it, unless noted: active = inhibition above about 30%; inactive = the rest.

SMILES	Yeast lifespan up	BB579 growth dn	PostGolgi yeast	PostGolgi ctrl
COc1ccc(C2C=C(c3ccc(Br)s3)Nc3ncnn32)cc1OC (centres undefined)	-9.2	-43.4	2.2	34.9*
Cn1c(SCc2nnc(-c3ccccc3Br)o2)nc2sc3c(c2c1=O)CCC3	-8.2	-13.5	-8.6	45.1*
CC(=O)c1nc2ccccc2n1S(=O)(=O)c1ccc(C)cc1	-27.1	-41.9	8.3	39.9*
O=[N+]([O-])c1ccccc1SN(Cc1ccccc1)c1ccccn1	11.2	18.9	.	.
CN(C)c1ccnc2sc(C(=O)NCc3ccccc3)c(N)c12	-13.1	-29.0	12.6	62.5*
Cc1nn(-c2ccccc2)c(C)c1/C=N/NC(=O)c1cc(-c2cccs2)[nH]n1	-1.9	-34.7	.	.
O=Cc1cn(-c2ccccc2)nc1-c1cc2cc(O)ccc2oc1=O	-7.8	-7.7	10.3	3.7
c1ccc(-c2nn3c(Cn4cnc5ccccc54)nnc3s2)cc1	-11.9	-32.2	-1.8	24.1
Cc1ccc(C2=NN(C(=O)CCl)C(c3cccs3)C2)o1 (centres undefined)	35.3*	-59.7	.	.
CCN(CC)S(=O)(=O)c1cccc(C(=O)Nc2cccnc2)c1	-4.8	-22.2	-1.4	8.1
O=C(c1ccccc1F)N(Cc1ccc2c(c1)OCO2)Cc1cc2cc3c(cc2n2nnnc12)OCO3	-2.2	-47.9	-1.3	20.7
CCOC(=O)CN1C(=O)CN(c2ccc(C)c(C)c2)C1=O	-2.8	-18.0	.	.
c1cncc(-c2nnc3sc(-c4ccco4)nn23)c1	-12.9	-23.6	4.2	-2.1
Cc1ccc(/C=N/NC(=O)c2cc(C3CC3)nc3ccccc23)o1	-1.9	-16.1	.	.
Cn1c(=O)c2c(nc(CN3CCc4ccccc4C3)n2Cc2ccccc2F)n(C)c1=O	19.5	-48.9	10.6	1.1
CCOC(=O)c1ccccc1NC(=O)CSc1cccc[n+]1[O-]	-22.4	-1.2	13.9	-4.5
CC1/C(=N/O)CC(c2ccccc2)N(C)C1c1ccccc1 (centres undefined)	.	88.0*	.	.
O=C(CSc1nnc2scc(-c3ccccc3)n12)Nc1nsc(-c2ccccc2)n1	-2.7	-1.1	6.7	10.7
Cc1cc(O)c(/C=N/Nc2ccccc2)c(=O)o1	-15.7	86.8*	7.0	7.4
Cc1ccc(C2CC(=O)Nc3cc4c(cc32)OCO4)o1 (centres undefined)	-5.3	-41.6	3.7	21.1
CCC(=O)N1CCc2cc(Br)cc(S(=O)(=O)N3CCCCCC3)c21	-4.1	-45.3	7.7	36.2*
c1cncc(-c2nc(N3CCCCCC3)c3ccccc3n2)c1	-8.2	-40.7	-9.5	66.2*
O=c1[nH]c(NCCO)nc2c1C1(CCCCC1)Cc1ccccc1-2	-4.8	-39.7	-1.7	30.6*
Cc1ccccc1-c1nc(CS(=O)(=O)CC(=O)Nc2cc(F)ccc2F)c(C)o1	-1.8	-73.7	-6.9	92.2*
CC(=NCc1cccc(Cl)c1)c1nc(-c2ccco2)oc1O	-9.1	-15.6	.	.
SMILES	Yeast lifespan up	BB579 growth dn	PostGolgi yeast	PostGolgi ctrl
CCOc1ccc(C(=O)NC(=S)Nc2cccc(NC(=O)c3ccco3)c2)cc1[N+](=O)[O-]	7.5	-21.9	.	.
COc1ccc(OC)c(C(C)NC=O)c1 (centres undefined)	4.9	-47.4	3.8	39.4*
Cc1cc(-c2nc3c4c5c(sc4[nH]c(=O)n3n2)CCC5)c(C)o1	-19.9	-43.6	0.2	31.3*
O=C(Nc1ccc(S(=O)(=O)N2CCc3ccccc32)cc1)c1ccc2c(c1)OCO2	-3.3	-21.1	-8.7	36.7*
CCCCCNCc1cccc(Br)c1	-10.6	-37.2	5.2	0.3
COc1ccccc1/C=C/C(=O)N1CCOCC1	-8.6	-39.6	-9.2	35.2*
Cc1cc(C)n(-c2nc3sc4c(c3c(=O)[nH]2)CCCC4)n1	-8.7	-27.8	98.7*	98.0*
c1ccc2c(-c3c[nH]c4ccccc34)c3ccccc3nc2c1	-8.1	-43.3	1.1	50.0*
Cn1c(=O)c2c(nc(N3CCCCCC3)n2Cc2cccc3ccccc23)n(C)c1=O	8.7	-47.3	7.7	61.7*
COc1cc2ccccc2c2c1CCCC2=O	-14.2	-34.3	-6.5	13.5
N#Cc1c(NC(=O)c2ccncc2)sc2c1CCC2	-16.3	-37.6	2.1	30.5*
O=C(Cc1ccccc1)Nc1ccc(SC(F)F)cc1	-8.2	-2.5	.	.
O=C(NNC(=S)Nc1ccc(OC(F)F)cc1)c1cc2c(s1)CCCC2	-3.8	8.0	.	.
O=S(Cc1ccc(Br)cc1)Cc1nnc(SCc2ccc(Br)cc2)n1-c1ccccc1 (centres undefined)	7.9	-36.3	.	.
C=CCc1ccc(OCC(O)CN2CCC(Cc3ccccc3)CC2)c(OC)c1 (centres undefined)	3.0	-22.6	98.0*	62.6*
Cc1nn2c(-c3ccco3)nnc2c2ccccc12	-11.6	88.2*	-2.4	24.4
Oc1[nH]c(=S)sc1/C=C1\C(c2ccccc2)=Nc2ccccc21	5.1	-13.0	.	.
O=C(OCc1cc2ccccc2[nH]c1=O)C1CCCCC1	-8.3	-0.6	30.4*	13.3
CN(C)c1oc(-c2ccccc2Cl)nc1S(=O)(=O)c1ccccc1	-3.9	-17.1	2.7	31.9*
CCCS(=O)(=O)N1CCN(Cc2ccc3c(c2)c2ccccc2n3CC)CC1	-0.4	-17.3	.	.
CCCCCCn1c(CN2CCN(Cc3ccccc3)CC2)nc2c1c(=O)n(C)c(=O)n2C	27.4*	-37.0	6.1	11.8
O=C1CCCc2c1cc(-c1ccccc1)n2-c1ccccc1	1.7	-17.6	-4.7	51.4*
Nc1nonc1C(=O)NCCN=Cc1cc(Cc2ccccc2)cc(Br)c1O	-11.9	99.4*	15.9	14.5
Cc1cccc(-n2c(CCCN3C(=O)c4ccccc4C3=O)nc3ccccc3c2=O)n1	-5.8	24.8	0.9	0.8
N#C/C(C(=O)NCc1ccccc1)=C1/SC(Cc2ccc(Cl)cc2)C(=O)N1c1ccccc1 (centres undefined)	5.3	-49.7	.	.
SMILES	Yeast lifespan up	BB579 growth dn	PostGolgi yeast	PostGolgi ctrl
CC(=O)n1nc2nc(C)cc(C)c2c1N	8.2	-28.5	-2.1	12.9
CC(C)NC(=S)N/N=C/c1ccc2c(c1)OCCO2	-5.2	-10.2	.	.
CCCCCCC(C)NC(=S)Nc1cc(S(=O)(=O)N(C)C)ccc1C (centres undefined)	2.5	-36.5	.	.
Cc1ccc(-c2nc(NC(=O)CSc3ccc4ccccc4n3)ns2)cc1	-0.9	-14.2	.	.
CC(=O)N(CCC(Cc1ccccc1)c1ccc2c(c1)OCO2)Cc1ccc(Cl)cc1 (centres undefined)	10.8	-48.5	-3.4	36.4*
CCCS(=O)(=O)c1nnnn1-c1cccc(OC)c1	-19.4	95.9*	54.9*	29.1
CCOC(=O)C1CCN(C(=O)COc2ccc(S(=O)(=O)NC(C)C)cc2)CC1	-22.3	12.4	13.6	-6.0
CCNC(=S)N/N=C1\C(=O)c2cccc3cccc1c23	-13.9	-28.9	1.5	9.1
CC(=O)Nc1ccc(Cl)cc1C1COC(=O)C1=N (centres undefined)	3.7	-10.0	.	.

Screening results (PubChem BioAssay)
